Activity calls are given as the source filed them. No cut-off for these calls is given here.
Assays:
HEL [1] = assay: Cell cycle arrest in HEL cells assessed as increase in G1 phase accumulation at 5 umol/L after 48 hrs by propidium iodide staining based flow cytometry; type: functional; settings: Homo sapiens
In short: (§1)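 Cells grown in DMEM with 10% FBS and penicillin/streptomycin at 37 °C, 5% CO2, and passaged at least 3 times after thawing. Treated 48 h at 5 µmol/L, DMSO-treated controls. Harvested by trypsin, PBS-washed, fixed in ice-cold ethanol, blocked 1 h at 4 °C in 5% BSA/PBS, RNase 1 µg/mL 30 min at 37 °C, PI 20 µg/mL final. Phase percentages read from PI histograms. Mean ± SD, three independent experiments.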

K562 [2] = assay: Cytotoxicity against human K562 cells after 48 hrs by MTT assay; type: functional, cell-based
In short: (§2)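 Cells kept in DMEM/10% FBS at 37 °C, 5% CO2, seeded at 4×10^3–8×10^3 cells/well and left 24 h to adhere. Exposed 48 h to a range of concentrations. MTT (5 mg/mL solution) added for 4 h at 37 °C, formazan dissolved in DMSO, absorbance read at 490 nm. IC50 derived from concentration–inhibition relation. Doxorubicin as positive control.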

MDA-MB-231 [3] = assay: Growth inhibition of human MDA-MB-231 cells at 5 umol/L after 48 hrs by MTT assay relative to control; type: functional; settings: MDA-MB-231, 48 h, read-out: GI
In short: (§3)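 Cells kept in DMEM/10% FBS at 37 °C, 5% CO2, seeded at 4×10^3–8×10^3 cells/well, 24 h attachment, then 48 h with compound at 5 µmol/L. MTT (5 mg/mL solution) added for 4 h at 37 °C, formazan taken up in DMSO, A490 read. Percent inhibition as mean ± SD of three independent experiments. Doxorubicin as positive control.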

K562 [4] = assay: Induction of morphological changes in human K562 cells assessed as increase in intracellular space at 5 umol/L after 48 hrs by inverted microscopic method; type: functional, cell-based
In short: (§4)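 Cells cultured in DMEM/10% FBS at 37 °C, 5% CO2. Exposed 48 h to 5 µmol/L compound alongside DMSO controls. Morphology (cell number, rounding, spacing, apoptotic bodies, spindle shape) observed under an inverted microscope with CCD camera.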

PC-3 [5] = assay: Induction of apoptosis in human PC3 cells assessed as effect on cell adherence at 5 umol/L after 48 hrs by inverted microscopic method; type: functional, cell-based; in short: as §4
PC-3 [6] = assay: Induction of apoptosis in human PC3 cells assessed as late apoptotic cells at 5 umol/L after 48 hrs by annexin V-FITC/propidium iodide staining based flow cytometry (reference value: 4.7%); type: functional
PC-3 [7] = assay: Induction of apoptosis in human PC3 cells assessed as spindle like formation at 5 umol/L after 48 hrs by inverted microscopic method; type: functional, cell-based; in short: as §4
HEL [8] = assay: Induction of apoptosis in HEL cells assessed as viable cells at 5 umol/L after 48 hrs by annexin V-FITC/propidium iodide staining based flow cytometry (reference value: 93.1 to 94%); type: functional; settings: Homo sapiens, read-out: Activity
PC-3 [9] = assay: Potency index, ratio of compound effect to (E)-2-Hydroxy-4,4-dimethoxy-3,5-diprenylchalcone effect for growth inhibition of human PC3 cells; type: functional
MDA-MB-231 [10] = assay: Cell cycle arrest in human MDA-MB-231 cells assessed as decrease in S phase accumulation at 5 umol/L after 48 hrs by propidium iodide staining based flow cytometric method; type: functional; in short: as §1
MDA-MB-231 [11] = assay: Induction of morphological changes in human MDA-MB-231 cells assessed as increase in intracellular space at 5 umol/L after 48 hrs by inverted microscopic method; type: functional, cell-based; in short: as §4
K562 [12] = assay: Cell cycle arrest in human K562 cells assessed as decrease in G2 phase accumulation at 5 umol/L after 48 hrs by propidium iodide staining based flow cytometry; type: functional; in short: as §1
HEL [13] = assay: Induction of apoptosis in HEL cells assessed as necrotic cells at 5 umol/L after 48 hrs by annexin V-FITC/propidium iodide staining based flow cytometry (reference value: 0.3 to 1%); type: functional, Homo sapiens
PC-3 [14] = assay: Growth inhibition of human PC3 cells at 5 umol/L after 48 hrs by MTT assay relative to control; type: functional; settings: PC-3, 48 h, read-out: GI; in short: as §3
HEL [15] = assay: Potency index, ratio of compound effect to (E)-2-Hydroxy-4,4-dimethoxy-3,5-diprenylchalcone effect for growth inhibition of HEL cells; type: functional, Homo sapiens
MDA-MB-231 [16] = assay: Potency index, ratio of compound effect to (E)-2-Hydroxy-4,4-dimethoxy-3,5-diprenylchalcone effect for growth inhibition of human MDA-MB-231 cells; type: functional
HEL [17] = assay: Cytotoxicity against HEL cells after 48 hrs by MTT assay; type: functional, cell-based; settings: Homo sapiens; in short: as §2
PC-3 [18] = assay: Induction of morphological changes in human PC3 cells assessed as increase in cell rounding at 5 umol/L after 48 hrs by inverted microscopic method; type: functional, cell-based
In short: (§5)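 PC3 cells were kept in DMEM with 10% FBS, penicillin and streptomycin at 37 °C under 5% CO2, and were passaged at least 3 times after thawing. Cells were seeded at 4 × 10^3 to 8 × 10^3 cells/well and left to adhere for 24 h. They were then exposed to 5 µmol/L compound for 48 h. Morphology was viewed by inverted microscope against DMSO-treated controls.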

K562 [19] = assay: Induction of apoptosis in human K562 cells assessed as viable cells at 5 umol/L after 48 hrs by annexin V-FITC/propidium iodide staining based flow cytometry (reference value: 92.6%); type: functional; settings: K562, 48 h, read-out: Activity
PC-3 [20] = assay: Induction of morphological changes in human PC3 cells assessed as increase in intracellular space at 5 umol/L after 48 hrs by inverted microscopic method; type: functional, cell-based; in short: as §5
PC-3 [21] = assay: Induction of apoptosis in human PC3 cells assessed as necrotic cells at 5 umol/L after 48 hrs by annexin V-FITC/propidium iodide staining based flow cytometry (reference value: 4.6%); type: functional
MDA-MB-231 [22] = assay: Cell cycle arrest in human MDA-MB-231 cells assessed as increase in G2 phase accumulation at 5 umol/L after 48 hrs by propidium iodide staining based flow cytometry; type: functional; in short: as §1
MDA-MB-231 [23] = assay: Induction of apoptosis in human MDA-MB-231 cells assessed as late apoptotic cells at 5 umol/L after 48 hrs by annexin V-FITC/propidium iodide staining based flow cytometry (reference value: 2.2%); type: functional
K562 [24] = assay: Induction of morphological changes in human K562 cells assessed as increase in formation of apoptotic bodies at 5 umol/L after 48 hrs by inverted microscopic method; type: functional, cell-based; in short: as §4

Q: For `COc1c(CC=C(C)C)cc(C(=O)/C=C/c2cccnc2)c(O)c1CC=C(C)C`, which Activity (HEL [1]) is on record?
A: The Activity was “Active”.

Q: And the Activity (K562 [2])?
A: The Activity was “Dose-dependent effect”.

Q: And the IC50 (K562 [2]; K562, 48 h)?
A: Its IC50 is 2.64 µM.

Q: What about the inhibition of growth at 5 µM (MDA-MB-231 [3]) of the same molecule?
A: The inhibition of growth at 5 µM was 83.4%.

Q: What about the Activity (K562 [4]) of the same molecule?
A: Its Activity is “Active”.

Q: And the Activity (PC-3 [5])?
A: Its Activity is “Active”.

Q: What about the Activity (PC-3 [6]) of the same molecule?
A: Its Activity is 42.7%.

Q: What about the Activity (PC-3 [7]) of the same molecule?
A: Its Activity is “Active”.

Q: What about the viability at 5 µM (HEL [8]) of the same molecule?
A: The viability at 5 µM was 82.4%.

Q: And the Ratio (PC-3 [9])?
A: The Ratio was 3 - 4.

Q: What about the Activity (MDA-MB-231 [10]) of the same molecule?
A: Its Activity is “Active”.

Q: What about the Activity (MDA-MB-231 [11]) of the same molecule?
A: Its Activity is “Active”.

Q: What about the Activity (K562 [12]) of the same molecule?
A: The Activity was “Active”.

Q: What about the Activity (HEL [13]) of the same molecule?
A: Its Activity is 4.9%.

Q: What about the inhibition of growth at 5 µM (PC-3 [14]) of the same molecule?
A: The inhibition of growth at 5 µM was 90.4%.

Q: And the Ratio (HEL [15])?
A: The Ratio was 3 - 4.

Q: What about the Ratio (MDA-MB-231 [16]) of the same molecule?
A: The Ratio was 3 - 4.

Q: And the Activity (HEL [17])?
A: Its Activity is “Dose-dependent effect”.

Q: What about the IC50 (HEL [17]) of the same molecule?
A: Its IC50 is 1.85 µM.

Q: And the Activity (PC-3 [18])?
A: The Activity was “Active”.

Q: And the viability at 5 µM (K562 [19])?
A: Its viability at 5 µM is 64%.

Q: And the Activity (PC-3 [20])?
A: The Activity was “Active”.

Q: What about the Activity (PC-3 [21]) of the same molecule?
A: The Activity was 10.6%.

Q: What about the Activity (MDA-MB-231 [22]) of the same molecule?
A: Its Activity is “Active”.

Q: And the Activity (MDA-MB-231 [23])?
A: Its Activity is 36.8%.

Q: What about the Activity (K562 [24]) of the same molecule?
A: The Activity was “Active”.

Reference: ChEMBL document CHEMBL4052614, “Novel 3',5'-diprenylated chalcones inhibited the proliferation of cancer cells in vitro by inducing cell apoptosis and arresting cell cycle phase” (Eur J Med Chem, 2017)
